Test results reported in ChEMBL document CHEMBL1158608, “Hit-to-lead optimization of disubstituted oxadiazoles and tetrazoles as mGluR5 NAMs” (Bioorg Med Chem Lett, 2010).

Tests used:
[1] = target: T1, Metabotropic glutamate receptor 5 (Rattus norvegicus, UniProt P31424); assay: Displacement of [3H]-M-MPEP from mGluR5 in rat cerebrocortical membranes; type: cell membranes, Membrane
In short: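 Displacement run in duplicate or triplicate, with curves of at least six concentrations. IC50 was converted to Ki by Cheng-Prusoff, using Kd from a Scatchard plot.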

[2] = target: T1, Metabotropic glutamate receptor 5; assay: Allosteric modulation of mGluR5 in E17 rat neuronal cultures assessed as inhibition of (S)-3,5-dihydroxyphenylglycine-induced calcium level; type: functional
In short: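 Primary neocortical cultures from E17 rat embryos, grown at least 5 days, then loaded with the Ca2+ dye fluo-4/AM. Baseline and agonist-evoked fluorescence signals were recorded on a plate reader fluorometer.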

[3] = target: Metabotropic glutamate receptor 5 (Homo sapiens, UniProt P41594); assay: Binding affinity to human mGluR5
Chain of Metabotropic glutamate receptor 5 (Homo sapiens, UniProt P41594) (P41594 whole entry): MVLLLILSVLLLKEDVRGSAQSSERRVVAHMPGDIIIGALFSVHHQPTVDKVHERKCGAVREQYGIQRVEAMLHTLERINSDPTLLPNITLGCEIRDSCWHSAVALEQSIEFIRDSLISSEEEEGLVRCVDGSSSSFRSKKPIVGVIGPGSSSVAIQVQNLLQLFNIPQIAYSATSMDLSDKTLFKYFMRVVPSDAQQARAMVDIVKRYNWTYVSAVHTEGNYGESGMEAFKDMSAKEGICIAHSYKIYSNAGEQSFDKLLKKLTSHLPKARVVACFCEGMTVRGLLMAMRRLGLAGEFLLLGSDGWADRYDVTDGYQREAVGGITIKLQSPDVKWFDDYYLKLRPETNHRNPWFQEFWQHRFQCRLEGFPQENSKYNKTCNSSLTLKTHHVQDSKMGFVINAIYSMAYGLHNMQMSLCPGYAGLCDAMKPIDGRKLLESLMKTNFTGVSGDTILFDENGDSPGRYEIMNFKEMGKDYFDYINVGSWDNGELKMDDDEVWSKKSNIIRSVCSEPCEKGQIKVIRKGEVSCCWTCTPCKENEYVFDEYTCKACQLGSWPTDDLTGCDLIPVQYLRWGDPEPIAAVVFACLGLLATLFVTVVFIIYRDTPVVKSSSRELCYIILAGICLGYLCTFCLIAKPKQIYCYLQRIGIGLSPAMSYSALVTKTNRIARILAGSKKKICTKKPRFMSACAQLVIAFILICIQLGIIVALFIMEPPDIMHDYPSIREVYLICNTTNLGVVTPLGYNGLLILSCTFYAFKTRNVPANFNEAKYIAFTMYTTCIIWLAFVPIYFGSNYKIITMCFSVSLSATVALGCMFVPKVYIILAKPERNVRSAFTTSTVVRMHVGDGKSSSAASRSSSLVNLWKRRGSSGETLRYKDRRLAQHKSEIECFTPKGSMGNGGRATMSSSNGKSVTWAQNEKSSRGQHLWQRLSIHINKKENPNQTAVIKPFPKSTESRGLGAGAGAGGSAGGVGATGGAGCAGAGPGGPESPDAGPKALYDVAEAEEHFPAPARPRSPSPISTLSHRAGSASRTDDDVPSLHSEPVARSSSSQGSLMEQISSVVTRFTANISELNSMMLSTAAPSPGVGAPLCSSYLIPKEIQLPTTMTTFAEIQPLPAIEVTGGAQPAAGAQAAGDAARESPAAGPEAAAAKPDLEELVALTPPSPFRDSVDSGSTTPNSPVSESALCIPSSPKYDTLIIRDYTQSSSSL
In short: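 Run in duplicate or triplicate, with concentration-displacement curves of at least six concentrations giving IC50. Ki derived by Cheng-Prusoff, using the radioligand Kd determined from a Scatchard plot.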

T1 sequence (P31424 whole entry): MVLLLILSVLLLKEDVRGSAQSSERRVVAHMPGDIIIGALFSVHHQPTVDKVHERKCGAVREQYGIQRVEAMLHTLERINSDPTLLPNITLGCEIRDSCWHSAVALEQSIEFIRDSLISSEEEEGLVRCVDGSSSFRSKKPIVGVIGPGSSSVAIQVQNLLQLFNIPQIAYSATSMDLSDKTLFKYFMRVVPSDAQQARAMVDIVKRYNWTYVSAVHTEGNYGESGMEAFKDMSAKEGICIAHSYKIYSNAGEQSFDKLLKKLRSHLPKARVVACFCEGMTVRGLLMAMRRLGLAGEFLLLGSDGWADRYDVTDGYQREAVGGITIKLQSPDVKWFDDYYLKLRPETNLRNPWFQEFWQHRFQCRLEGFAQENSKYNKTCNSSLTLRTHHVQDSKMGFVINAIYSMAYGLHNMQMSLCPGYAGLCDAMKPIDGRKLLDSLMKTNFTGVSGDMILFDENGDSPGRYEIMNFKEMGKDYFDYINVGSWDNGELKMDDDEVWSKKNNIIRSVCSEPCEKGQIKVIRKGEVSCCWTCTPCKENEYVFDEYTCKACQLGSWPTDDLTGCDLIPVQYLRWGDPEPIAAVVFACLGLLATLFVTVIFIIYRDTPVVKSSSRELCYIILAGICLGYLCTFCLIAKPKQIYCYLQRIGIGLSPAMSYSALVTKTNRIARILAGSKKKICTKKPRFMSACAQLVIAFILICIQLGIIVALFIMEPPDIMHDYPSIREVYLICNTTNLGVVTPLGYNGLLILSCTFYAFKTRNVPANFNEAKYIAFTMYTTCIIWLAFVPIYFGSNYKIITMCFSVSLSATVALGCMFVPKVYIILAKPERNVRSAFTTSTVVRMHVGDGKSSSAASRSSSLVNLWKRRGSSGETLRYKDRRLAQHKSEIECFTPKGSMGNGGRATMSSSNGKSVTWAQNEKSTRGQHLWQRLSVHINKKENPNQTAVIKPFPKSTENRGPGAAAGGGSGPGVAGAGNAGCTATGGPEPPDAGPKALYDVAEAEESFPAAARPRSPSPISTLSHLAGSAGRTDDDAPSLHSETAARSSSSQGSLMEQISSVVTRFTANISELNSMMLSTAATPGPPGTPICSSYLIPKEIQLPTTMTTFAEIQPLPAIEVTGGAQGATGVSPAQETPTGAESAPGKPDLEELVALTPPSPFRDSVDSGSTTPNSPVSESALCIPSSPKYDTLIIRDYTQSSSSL

Compound: O=C(C1CCC1)N1CCCC[C@@H]1c1nnn(-c2cccc(Cl)c2)n1
- Ki [1]: 57.5 nM

Compound: O=C(C1CCC1)N1CCCC[C@H]1c1nnn(-c2cccc(Cl)c2)n1
- Ki [1]: 741 nM

Compound: N#Cc1cccc(-c2noc(C3CCCCN3C(=O)c3cccs3)n2)c1 (racemic)
- Ki [1]: 200 nM
- IC50 [2]: 1740 nM

Compound: COc1cccc(-c2noc(C3CCCCN3C(=O)C3CCC3)n2)c1 (racemic)
- Ki [1]: 182 nM
- IC50 [2]: 501 nM

Compound: COCC(=O)N1CCCC1c1nc(-c2cccc(C)c2)no1 (racemic)
- Ki [1]: 186 nM
- IC50 [2]: 30200 nM

Compound: O=C(c1ccco1)N1CSCC1c1nc(-c2cccc(Cl)c2)no1 (racemic)
- Ki [1]: 195 nM
- IC50 [2]: 1050 nM

Compound: O=C(c1cccs1)N1CCCC1c1nc(-c2cccc(Cl)c2)no1 (racemic)
- Ki [1]: 195 nM
- IC50 [2]: 30200 nM

Compound: N#Cc1cccc(-n2nnc(C3CCCCN3C(=O)C3CCC3)n2)c1 (racemic)
- Ki [1]: 229 nM

Compound: O=C(c1cccs1)N1CCCC(c2nnn(-c3cccc(Cl)c3)n2)C1 (racemic)
- Ki [1]: 316 nM

Compound: O=C(c1ccc(Br)o1)N1CCCCC1c1nnn(-c2cccc(F)c2)n1 (racemic)
- Ki [1]: 457 nM

Compound: Cc1cccc(-c2noc(C3CCCCN3C(=O)C3CCC3)n2)c1 (racemic)
- Ki [1]: 126 nM
- IC50 [2]: 490 nM

Compound: Cc1cccc(-c2noc(C3CCCN3C(=O)c3ccc(C)s3)n2)c1 (racemic)
- Ki [1]: 145 nM
- IC50 [2]: 1000 nM

Compound: Cc1cccc(-n2nnc(C3CCCCN3C(=O)C3CCC3)n2)c1 (racemic)
- Ki [1]: 72.4 nM
- IC50 [2]: 224 nM

Compound: O=C(C1CCCC1)N1CCCCC1c1nnn(-c2cccc(Cl)c2)n1 (racemic)
- Ki [1]: 87.1 nM
- IC50 [2]: 295 nM

Compound: Cc1ccc(C(=O)N2CSCC2c2nc(-c3cccc(Cl)c3)no2)s1 (racemic)
- Ki [1]: 83.2 nM
- IC50 [2]: 759 nM

Compound: Cc1ccc(C(=O)N2CCCC2c2nc(-c3cccc(Cl)c3)no2)s1 (racemic)
- Ki [1]: 123 nM
- IC50 [2]: 6610 nM

Compound: Cc1ccc(C(=O)N2CCCC2c2nnn(-c3cccc(Cl)c3)n2)s1 (racemic)
- Ki [1]: 89.1 nM
- IC50 [2]: 251 nM

Compound: Cc1cccc(-n2nnc(C3CCCCN3C(=O)C3CCCC3)n2)c1 (racemic)
- Ki [1]: 102 nM

Compound: Cc1ccc(C(=O)N2CCCC2c2nnn(-c3cccc(Cl)c3)n2)o1 (racemic)
- Ki [1]: 105 nM

Compound: O=C(c1ccco1)N1CCCCC1c1nnn(-c2cccc(Cl)c2)n1 (racemic)
- Ki [1]: 126 nM

Compound: CC(C)C(=O)N1CCCCC1c1nnn(-c2cccc(Cl)c2)n1 (racemic)
- Ki [1]: 138 nM

Compound: O=C(C1CCC1)N1CCCCC1c1nnn(-c2cccc(Cl)c2)n1 (racemic)
- Ki [1]: 77.6 nM
- IC50 [2]: 339 nM

Compound: CN1CC(=O)N=C1NC(=O)Nc1cccc(Cl)c1 [FENOBAM ANHYDROUS]
- Ki [3]: 6.76 nM
